Experimental findings from ChEMBL document CHEMBL2146381, “Structure-activity relationship (SAR) study of ethyl 2-amino-6-(3,5-dimethoxyphenyl)-4-(2-ethoxy-2-oxoethyl)-4H-chromene-3-carboxylate (CXL017) and the potential of the lead against multidrug resistance in cancer treatment” (J Med Chem, 2012) are described below.

In experiment [1] the test system is HL-60. The experiment is described as follows: Cytotoxicity against human HL60 cells assessed as cell viability after 48 hrs by celltiter-blue assay. The experiment is classed as functional, cell-based. The note with it: HL-60, 48 h. In outline:
(§1)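 Tumour cell growth inhibition was measured in vitro, following the lab's established procedure. IC50 values are the mean of at least two independent experiments, each run in triplicate.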

Experiment [2] concerns HL-60. As to the kind of experiment: Ratio of IC50 for human HL60/MX2 cells to IC50 for human HL60 cells. The class given is functional. The method, boiled down:
(§2)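 Each resistant subline and its matched parental line were tested in the same growth-inhibition assay, with IC50 taken as the mean of at least two independent experiments in triplicate. The MDR/parental IC50 ratio is reported as relative sensitivity: above 1 means resistance, below 1 means collateral sensitivity. Parental lines came from different sources for each resistant pair.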

Experiment [3] concerns HL-60. The experiment is described as follows: Ratio of IC50 for human HL60/ADR cells to IC50 for human HL60 cells. The class given is functional. In outline: as §2
For experiment [4], the system named is HL-60. The experiment is described as follows: Ratio of IC50 for daunorubicin-resistant human HL60 cells to IC50 for human HL60 cells. The class given is functional. The method, boiled down: as §2
The test system of experiment [5] is K562. The experiment is described as follows: Ratio of IC50 for doxorubicin-resistant human K562 cells to IC50 for human K562 cells. The experiment is classed as functional. The method, boiled down:
as §2

The test system of experiment [6] is CCRF-CEM. As to the kind of experiment: Ratio of IC50 for human CCRF-CEM/VM-1-5 cells IC50 for human CCRF-CEM cells. The class given is functional. In outline: as §2
For experiment [7], the system named is K562. The experiment is described as follows: Ratio of IC50 for human K562/HHT300 cells to IC50 for human K562 cells. The class given is functional. In outline:
as §2

For experiment [8], the system named is CCRF-CEM. As to the kind of experiment: Ratio of IC50 for human CCRF-CEM/C2 cells IC50 for human CCRF-CEM cells. The class given is functional. In outline:
as §2

Experiment [9] has as its system HL-60. The experiment is described as follows: Ratio of IC50 for doxorubicin-resistant human HL60 cells to IC50 for human HL60 cells. The class given is functional. The method, boiled down: as §2
For experiment [10], the system named is K562. The experiment is described as follows: Cytotoxicity against human K562 cells assessed as cell viability after 48 hrs by celltiter-blue assay. The experiment is classed as functional, cell-based. The settings on record: K562, 48 h. In outline:
as §1

Experiment [11] deals with CCRF-CEM. As to the kind of experiment: Cytotoxicity against human CCRF-CEM cells assessed as cell viability after 48 hrs by celltiter-blue assay. The experiment is classed as functional, cell-based. The method, boiled down: as §1
(In general: The colour change of resazurin is a common sign of viable cells or microbes.)

The subject of experiment [12] is CCRF-CEM. The experiment is described as follows: Ratio of IC50 for human CCRF-CEM/VLB100 cells IC50 for human CCRF-CEM cells. The class given is functional. In outline:
as §2

What is called IC50 is the point on the concentration scale where inhibition reaches its midpoint. Consider `COc1cc(OC)cc(-c2ccc3c(c2)C(CC(=O)OCC2CO2)C(C(=O)OCC2CO2)=C(N)O3)c1` (racemic), for which, in the experiment on HL-60 [1], the 50% inhibitory concentration (IC50) was > 80 µM.
As to `CCOC(=O)CC1C(C(=O)OC)=C(N)Oc2ccc(-c3cc(OC)cc(OC)c3)cc21` (racemic), the concentration for half-maximal inhibition (IC50) in the experiment with HL-60 [1] turned out to be 10.8 µM.
`CCOC(=O)CC1C(C(=O)OCC)=C(N)Oc2ccc(-c3ccccc3F)cc21` (racemic): in the experiment on HL-60 [1], the 50% inhibitory concentration (IC50) came out at 73 µM.
Take `C#CCOC(=O)CC1C(C(=O)OCC)=C(N)Oc2ccc(-c3ccc(NCC)cc3)cc21` (racemic): the concentration for half-maximal inhibition (IC50) with HL-60 [1] stood at 33 µM.
On to `CCOC(=O)CC1C(C(=O)OCC)=C(N)Oc2ccc(-c3cncnc3)cc21` (racemic), for which the 50% inhibitory concentration (IC50) in the experiment with HL-60 [1] was found to be 37.9 µM.
For the compound `COc1cccc2c1C(=O)c1c(O)c3c(c(O)c1C2=O)C[C@@](O)(C(=O)CO)C[C@@H]3O[C@H]1C[C@H](N)[C@H](O)[C@H](C)O1` [DOXORUBICIN], the “Ratio IC50” value in the experiment with HL-60 [2] is given as 5.3; in the experiment on HL-60 [3] it was >15; with HL-60 [4] it was >50; with K562 [5], >10; in the experiment on CCRF-CEM [6] it was >15; in the experiment with K562 [7] it was >20. The “Ratio IC50” value in the experiment on CCRF-CEM [8] is given as 6.7; with HL-60 [9], >100. Also, the 50% inhibitory concentration (IC50) in the experiment on HL-60 [1] amounted to 0.04 µM; with K562 [10] it was 0.44 µM; in the experiment on CCRF-CEM [11] it was 0.11 µM.
`CCOC(=O)CC1C(C(=O)OCC)=C(N)Oc2ccc(-c3cc(F)cc(F)c3)cc21` (racemic): in the experiment with HL-60 [1], the IC50 turned out to be 35.9 µM.
In the case of `CC[C@]1(O)C[C@H]2CN(CCc3c([nH]c4ccccc34)[C@@](C(=O)OC)(c3cc4c(cc3OC)N(C=O)[C@H]3[C@@](O)(C(=O)OC)[C@H](OC(C)=O)[C@]5(CC)C=CCN6CC[C@]43[C@@H]65)C2)C1` [VINCRISTINE], the “Ratio IC50” value is 1 in the experiment with HL-60 [2]; 1 in the experiment on HL-60 [3]; >1000 in the experiment on K562 [5]; 1 in the experiment on CCRF-CEM [6]; >1000 in the experiment on CCRF-CEM [12]; >1000 with K562 [7]. Besides, the “Ratio IC50” value is 1 in the experiment on CCRF-CEM [8] and >1000 in the experiment with HL-60 [9]. Further, the IC50 in the experiment on HL-60 [1] was found to be 6e-05 µM; in the experiment on K562 [10], 0.0001 µM; in the experiment with CCRF-CEM [11] it was 0.00017 µM.
`C#CCOC(=O)CC1C(C(=O)OCC#C)=C(N)Oc2ccc(-c3cccc(NC)c3)cc21` (racemic): the IC50 in the experiment with HL-60 [1] was 0.88 µM.
In the case of `CCOC(=O)CC1C(C(=O)OCC)=C(N)Oc2ccc(-c3ccc(F)cc3F)cc21` (racemic), in the experiment with HL-60 [1], the IC50 worked out at 76.6 µM.
With `C#CCOC(=O)CC1C(C(=O)OCC#C)=C(N)Oc2ccc(-c3ccc(N(C)C)cc3)cc21` (racemic), the IC50 in the experiment on HL-60 [1] is 2.56 µM.
On to `C#CCOC(=O)CC1C(C(=O)OCC#C)=C(N)Oc2ccc(-c3cccc(-n4cnnn4)c3)cc21` (racemic), for which, in the experiment with HL-60 [1], the IC50 came to 1.62 µM.
Turning to `CCOC(=O)CC1C(C(=O)OCC)=C(N)Oc2ccc(-c3ccccn3)cc21` (racemic), the IC50 in the experiment with HL-60 [1] was found to be 76.9 µM.
Take `CCOC(=O)CC1C(C(=O)OCC)=C(N)Oc2ccc(-c3cccc(NC)c3)cc21` (racemic): in the experiment with HL-60 [1], the IC50 turned out to be 7.45 µM.
Still for that read-out and setting: with `CCOC(=O)CC1C(C(=O)OCC)=C(N)Oc2ccc(-c3ccco3)cc21` (racemic) the figure was > 80 µM; with `CCOC(=O)CC1C(C(=O)OCC)=C(N)Oc2ccc(-c3ccc(N)cc3)cc21` (racemic), 22.3 µM; with `CCOC(=O)CC1C(c2nc(-c3ccc(OC)cc3)no2)=C(N)Oc2ccc(-c3cc(OC)cc(OC)c3)cc21` (racemic), > 80 µM.
Turning to `CCOC(=O)CC1C(C(=O)OCC)=C(N)Oc2ccc(-c3cccc(N)c3)cc21` (racemic), in the experiment on HL-60 [1], the half-inhibitory concentration (IC50) was 20.2 µM.
As for `CCOC(=O)CC1C(C(=O)OCC)=C(N)Oc2ccc(-c3cc(OC)cc(OC)c3)cc21` (racemic), in the experiment on HL-60 [1], the half-maximal inhibitory concentration (IC50) was 10.7 µM.
Same read-out and setting: the same measure for `CCOC(=O)CC1C(C(=O)OCC)=C(N)Oc2ccc(-c3cccc(C(N)=O)c3)cc21` (racemic): 5.4 µM.
`CCOC(=O)CC1C(C(=O)OCC)=C(N)Oc2ccc(-c3ccnc(OC)c3)cc21` (racemic): the half-inhibitory concentration (IC50) in the experiment with HL-60 [1] worked out at 10.2 µM.
With `Nc1ccn([C@@H]2O[C@H](CO)[C@@H](O)[C@@H]2O)c(=O)n1` [CYTARABINE], the “Ratio IC50” value with HL-60 [2] was 0.4; in the experiment with HL-60 [3], 0.1; in the experiment with K562 [5] it was 1.5; with CCRF-CEM [6] it was 6.5; in the experiment on CCRF-CEM [12] it was 1; in the experiment on K562 [7] it was 7. The “Ratio IC50” value is on record as 4.1 in the experiment on CCRF-CEM [8] and 7.5 with HL-60 [9]. The values for the IC50 in the experiment on HL-60 [1], in the experiment on K562 [10] and in the experiment with CCRF-CEM [11] were 0.049 µM, 14 µM and 0.006 µM, respectively.
`C#CCOC(=O)CC1C(C(=O)OCC#C)=C(N)Oc2ccc(-c3cccc(NC(=O)CCl)c3)cc21` (racemic): in the experiment with HL-60 [1], the IC50 was found to be 5.3 µM.
For `C#CCOC(=O)CC1C(C(=O)OCC)=C(N)Oc2ccc(-c3ccc(N)cc3)cc21` (racemic), the IC50 in the experiment with HL-60 [1] is 10.5 µM.
As for `C#CCOC(=O)CC1C(C(=O)OCC#C)=C(N)Oc2ccc(-c3cccc(N(C)C)c3)cc21` (racemic), the half-inhibitory concentration (IC50) with HL-60 [1] came to 12 µM.
On to `C#CCOC(=O)CC1C(C(=O)OCC)=C(N)Oc2ccc(-c3cccc(NCC)c3)cc21` (racemic), for which, in the experiment on HL-60 [1], the IC50 is 17.2 µM.
Still for that read-out and setting: the same measure for `C#CCOC(=O)CC1C(C(=O)OCC)=C(N)Oc2ccc(-c3cccc(NC)c3)cc21` (racemic): 7.13 µM.
With `C#CCOC(=O)CC1C(C(=O)OCC)=C(N)Oc2ccc(-c3cccc(N)c3)cc21` (racemic), the IC50 in the experiment with HL-60 [1] turned out to be 3.4 µM.
Take `CCOC(=O)CC1C(C(=O)OCC)=C(N)Oc2ccc(-c3cccc(F)c3)cc21` (racemic): the half-inhibitory concentration (IC50) in the experiment on HL-60 [1] is 76.4 µM.
Turning to `CCOC(=O)CC1C(C(=O)OCC)=C(N)Oc2ccc(-c3ccncc3)cc21` (racemic), the IC50 in the experiment with HL-60 [1] came to 10.2 µM.
Still for that read-out and setting: the same measure for `CCOC(=O)CC1C(C#N)=C(N)Oc2ccc(-c3cc(OC)cc(OC)c3)cc21` (racemic): 19.6 µM.
Consider `C#CCOC(=O)CC1C(C(=O)OCC#C)=C(N)Oc2ccc(-c3ccc(NC)cc3)cc21` (racemic), for which the concentration for half-maximal inhibition (IC50) in the experiment with HL-60 [1] amounted to 2.45 µM.
The same measure, in the same setting: the same measure for `C#CCOC(=O)CC1C(C(=O)OCC#C)=C(N)Oc2ccc(-c3cccc(NCC)c3)cc21` (racemic): 1.86 µM; for `CCOC(=O)CC1C(C(=O)OCC)=C(N)Oc2ccc(-c3cccnc3)cc21` (racemic): 21.5 µM.
Still for that read-out and setting: the same measure for `COC(=O)CC1C(C(=O)OC)=C(N)Oc2ccc(-c3cc(OC)cc(OC)c3)cc21` (racemic): 2.42 µM; for `CCOC(=O)CC1C(C(=O)OCC)=C(N)Oc2ccc(-c3ccc(F)cc3)cc21` (racemic): 72.1 µM.
Turning to `C#CCOC(=O)CC1C(C(=O)OCC#C)=C(N)Oc2ccc(-c3cccc(NCCO)c3)cc21` (racemic), in the experiment with HL-60 [1], the concentration for half-maximal inhibition (IC50) turned out to be 0.63 µM.
Still for that read-out and setting: the same measure for `C#CCOC(=O)CC1C(C(=O)OCC#C)=C(N)Oc2ccc(-c3ccc(NCC)cc3)cc21` (racemic): 7.27 µM.
Regarding `CCOC(=O)CC1C(C(=O)OCC)=C(N)Oc2ccc(-c3cccs3)cc21` (racemic), the IC50 in the experiment on HL-60 [1] was > 80 µM.
On to `C#CCOC(=O)CC1C(C#N)=C(N)Oc2ccc(-c3cccc(N)c3)cc21` (racemic), for which, in the experiment on HL-60 [1], the IC50 was 43.9 µM.
